# Experimental data from different studies.
# Each line is one published result; the experiments were not run side by side.
Structure (SMILES),assay,conditions,chromatographic logD
"CO[C@H](C(=O)N1Cc2c(-c3ccc(C(=O)N4CCCc5ccccc54)cc3)cnn2C[C@H]1C(C)C)c1ccccc1 (single isomer, unassigned)",HPLC,pH 7.4,5.4
CCn1c(-c2nc3cc(C(=O)N4CCC[C@@H](N)C4)cc(OC)c3n2C)cc2cccnc21,HPLC,pH 7.4,2.4
CC1=C(C(=O)OC(C)(C)C)C(=O)/C(=C\c2cc(C)n(-c3ccccc3C(F)(F)F)c2C)N1,HPLC,pH 7.4,3.8
Cc1n[nH]c(CC(=O)N2Cc3c(-c4ccc(C(=O)N5CCCc6ccccc65)cc4)cnn3C[C@H]2C)n1,HPLC,pH 7.4,2.7
CCOC(=O)C1=C(C)N/C(=C/c2cc(C)n(-c3ccc(CN(C)C)cc3)c2C)C1=O,HPLC,pH 7.4,2.1
CCc1nnc(NC(=O)c2nc(-c3ccc(Cl)cc3)n3c2CCCCC3)s1,,pH 7.4,6.8
CC(C)(C)C1=CC(=NNC(=O)c2ccc([N+](=O)[O-])cc2)C=C(C(C)(C)C)C1=O,HPLC,pH 7.4,4.9
"CO[C@H](C(=O)N1Cc2c(-c3ccc(C(=O)N4CCCc5ccccc54)cc3)cnn2C[C@H]1C(C)C)c1cnn(C)c1 (single isomer, unassigned)",HPLC,pH 7.4,4.2
CC1=C(C(=O)O)C(=O)/C(=C\c2cc(C)n(-c3ccccc3C(F)(F)F)c2C)N1,HPLC,pH 7.4,3.2
C[C@@H]1Cn2ncc(-c3ccc(C(=O)N4CCCc5ccccc54)cc3)c2CN1C(=O)[C@H](C)c1ccccc1,HPLC,pH 7.4,5.2
CC1=C(C#N)[C@@H](c2ccc(C#N)cc2S(C)(=O)=O)NC(=O)N1c1cccc(C(F)(F)F)c1,HPLC,pH 7.5,2.7
N#CC(c1ccc(CNc2cccc3c2CN(C2CCC(=O)NC2=O)C3=O)cc1)N1CCOCC1 (stereo not shown),HPLC,pH 7.4,2
COc1ccc(-c2nc(C(=O)Nc3cccc(-c4nnc5n4CCCCC5)c3)cs2)cc1OC,,pH 7.4,4.8
C[C@@H]1Cn2ncc(-c3ccc(C(=O)N4CCCc5ccccc54)cc3)c2CN1C(=O)Cc1ccccc1,HPLC,pH 7.4,4.9
CCOC(=O)C1=C(C)N/C(=C/c2cc(C)n(-c3cccnc3)c2C)C1=O,HPLC,pH 7.4,1.9
Cn1c(-c2nc3cc(C(=O)N4CCCC(N)C4)ccc3n2C)cc2ccccc21 (stereo not shown),HPLC,pH 7.4,2.8
CCOC(=O)C1=C(C)N/C(=C/c2cc(C)n(-c3ccc(CN4CCCCC4)cc3)c2C)C1=O,HPLC,pH 7.4,2.7
O=C(Nc1ccc2c(c1)B(O)OC2)Nc1ccc(F)c(C(F)(F)F)c1,HPLC,pH 7.4,2.5
CCOC(=O)C1=C(C)N/C(=C/c2cc(C)n(-c3ccc(S(=O)(=O)C(F)(F)F)cc3)c2C)C1=O,HPLC,pH 7.4,3.4
Cc1oc(-c2ccccc2)nc1C(=O)NCCN1CCCCCC1=O,,pH 7.4,4.5
CCOC(=O)C1=C(C)N/C(=C/c2cc(C)n(-c3ccc(SC)cc3)c2C)C1=O,HPLC,pH 7.4,3.3
CC1=C(C#N)[C@@H](c2ccc(C#N)cc2C(F)(F)F)NC(=O)N1c1cccc(C(F)(F)F)c1,HPLC,pH 7.5,3.2
